Legend:
[1] = system: Mycobacterium tuberculosis; test: Binding affinity to Mycobacterium tuberculosis EthR assessed as change in melting temperature at 20 uM by thermal shift assay
Summary of the method: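 Protein unfolding tracked with SYPRO Orange in a real-time PCR instrument. Ligand at 20 μM in EthR buffer (10 mM Tris/HCl, 300 mM NaCl, 0.1 mM EDTA, pH 7.5). Heated 37 to 85 °C at 0.04 °C/s, fluorescence read at Ex/Em 465/510 nm. ΔTm taken as the holo minus apo melting temperature.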

[2] = system: Mycobacterium tuberculosis; test: Antimicrobial activity against Mycobacterium tuberculosis H37Rv expressing GFP infected in mouse RAW264.7 cells assessed as concentration required to potentiate 0.1 ug/ml […] to inhibit microbial growth by 50% by fluorescence assay; format: functional, organism-based
Summary of the method: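 RAW264.7 macrophages infected with H37Rv-GFP at MOI 1:1 for 2 h at 37 °C with shaking. Extracellular bacilli killed with amikacin (20 μM, 1 h). Infected cells added to compound serial dilutions (ten 2-fold) with ethionamide fixed at 0.1 μg/mL, 5 days at 37 °C, 5% CO2. SYTO 60 stained; confocal imaging gives percent infected cells and cell number. Two replicates averaged.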

[3] = Solubility in PBS at pH 7.4 after 24 hrs by LC-MS/MS analysis; format: physicochemical
Summary of the method: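 10 mM DMSO stock diluted 1:50 into PBS pH 7.4 or MeOH. Shaken 24 h at room temperature, centrifuged, filtered (0.45 μm), diluted tenfold in MeOH. Analysed by LC-MS/MS (SIM or MRM). Solubility from the PBS/MeOH ratio of mass signal areas.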

[4] = Inhibition of Mycobacterium tuberculosis EthR assessed as inhibition of EthR-DNA interaction after 3 mins by SPR assay
Summary of the method: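 106-bp biotinylated ethA/ethR intergenic DNA immobilised on a streptavidin chip (about 75 RU). An irrelevant 113-bp bla fragment in the reference channel; signal taken as the channel difference. Preincubated 5 min at 37 °C, injected at 20 μL/min for 3 min at 25 °C. Response read at end of injection; IC50 from dose-response.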

Work on `Cc1nc(-c2ccc(S(=O)(=O)NCC(F)(F)F)cc2)cs1` yielded a ΔTm [1] of 6.3 °C and an EC50 [2] of 7.9 µM.
Work on `Cc1nc(-c2ccc(S(=O)(=O)NCCC(C)(C)C)cc2)cs1` yielded a ΔTm [1] of 2.3 °C and an EC50 [2] greater than 20 µM.
In the case of `COc1ccc(-c2ccc(S(=O)(=O)NCCC(C)C)cc2)cc1`, the ΔTm [1] is reported as 3.7 °C and the EC50 [2] is reported as greater than 10 µM.
Compound `CC(C)CCNS(=O)(=O)c1ccc(-c2cnco2)cc1` has a ΔTm [1] of 1.2 °C and an EC50 [2] greater than 10 µM.
`CCCS(=O)(=O)NCc1nc(-c2ccc(C(=O)NCCC(F)(F)F)cc2)cs1` gave a solubility at 24 h [3] of 1.3 µg/mL, an IC50 [4] of 0.56 µM and a ΔTm [1] of 6.6 °C. The EC50 [2] was 0.32 µM.
With `CC(C)CCNS(=O)(=O)c1ccc(-c2ccc(F)cc2)cc1` the ΔTm [1] was 2.2 °C and the EC50 [2] was greater than 10 µM.
With `Cc1nc(-c2ccc(S(=O)(=O)NCCC(F)(F)F)cc2)cs1` the solubility at 24 h [3] was 14.5 µg/mL, the IC50 [4] was 0.55 µM and the ΔTm [1] was 8.5 °C. It also gave an EC50 [2] of 0.29 µM.
Compound `CC(C)CCNS(=O)(=O)c1ccc(I)cc1` has a ΔTm [1] of 1.9 °C and an EC50 [2] greater than 10 µM.
`CCOC(=O)c1ccc(S(=O)(=O)NCCC(C)C)cc1` showed a ΔTm [1] of 4.3 °C and an EC50 [2] of 10 µM.
Work on `C#CCNS(=O)(=O)c1ccc(I)cc1` yielded a solubility at 24 h [3] greater than 200 µM, an IC50 [4] of 160 µM and a ΔTm [1] of 0.1 °C. For the same compound, the EC50 [2] was greater than 10 µM.
`Cc1nc(-c2ccc(S(=O)(=O)NCCCC(F)(F)F)cc2)cs1` gave a ΔTm [1] of 6.6 °C and an EC50 [2] greater than 2.5 µM.
Compound `CCCCOc1ccc(S(=O)(=O)NCCC(C)C)cc1` has a ΔTm [1] of 3.6 °C and an EC50 [2] greater than 10 µM.
In the case of `CC(=O)Nc1ccc(-c2ccc(S(=O)(=O)NCCC(C)C)cc2)cc1`, the ΔTm [1] is reported as 2 °C and the EC50 [2] is reported as greater than 10 µM.
`Cc1nc(-c2ccc(S(=O)(=O)NCCC(C)C)cc2)cs1` showed a solubility at 24 h [3] of 6.6 µg/mL, an IC50 [4] of 4.9 µM and a ΔTm [1] of 6.1 °C. The EC50 [2] was 5.7 µM.
In the case of `O=C(NCCC(F)(F)F)c1ccc(C#CCNS(=O)(=O)c2ccccc2)cc1`, the solubility at 24 h [3] is reported as 3 µg/mL, the IC50 [4] is reported as 3.9 µM and the ΔTm [1] is reported as 4.2 °C. The EC50 [2] was 0.23 µM.
For `Cc1nc(-c2ccc(C(=O)NCCC(F)(F)F)cc2)cs1`, the solubility at 24 h [3] was 14.7 µg/mL, the IC50 [4] was 0.4 µM and the ΔTm [1] was 11.2 °C. For the same compound, the EC50 [2] was 0.08 µM.
In the case of `CC(C)CCNS(=O)(=O)c1ccc(CCC(C)C)cc1`, the ΔTm [1] is reported as 3.2 °C and the EC50 [2] is reported as 6.3 µM.
Compound `CC(C)CCNS(=O)(=O)c1ccc(-n2cccn2)cc1` has a ΔTm [1] of 1.9 °C and an EC50 [2] greater than 10 µM.
With `CC(C)CCNS(=O)(=O)c1ccc(N2CCCC2=O)cc1` the ΔTm [1] was 0.6 °C and the EC50 [2] was greater than 10 µM.

Reference: ChEMBL document CHEMBL3286364, “Ligand efficiency driven design of new inhibitors of Mycobacterium tuberculosis transcriptional repressor EthR using fragment growing, merging, and linking approaches” (J Med Chem, 2014)
